Measured values gathered from unrelated publications.
Compare with care: the assays were run in different laboratories.
Cell line: HepG2
Read-out: cell growth or viability

SMILES	technique	time	IC50
CCCCNC(=O)NNC(=O)c1cccc(Nc2nccc(-c3ccncc3)n2)c1	MTT	24 h	> 40 µM
Oc1c(I)cc(Cl)c2cccnc12	MTT	48 h	58.6 µM
CC(=O)O[C@H]1C(=O)[C@@]2(C)[C@H]([C@H](OC(=O)c3ccccc3)[C@]3(O)C[C@H](OC(=O)[C@H](O)[C@@H](NC(=O)c4ccccc4)c4ccccc4)C(C)=C1C3(C)C)[C@]1(OC(C)=O)CO[C@@H]1C[C@@H]2O			2 µg/mL
Cc1ccc2nc(-c3ccc(N(C)C)cc3)[nH]c2c1	MTT	48 h	35.1 µM
Cc1ccc2c(Cl)cc(Cl)c(O)c2n1	MTT	48 h	> 100 µM
Oc1ccc(-c2csc(Nc3ccc4c(O)ncnc4c3)n2)cc1	MTT		14.2 µM
Cc1cccc(NC(=O)NNC(=O)c2ccc(Nc3nccc(-c4ccccn4)n3)cc2)c1	MTT		23.3 µM
Nc1nc(-c2ccc(NC(=O)Nc3cc(Br)cc(Br)c3)cc2)c[nH]1	XTT	24 h	47.6 µM
Fc1cccc(Cl)c1-c1nc2ccccc2[nH]1	MTT	48 h	> 100 µM
Oc1c(I)cc(I)c2cccnc12	MTT	48 h	80.1 µM
C=CCNC1=C2C[C@@H](C)C[C@H](OC)[C@H](O)[C@@H](C)/C=C(\C)[C@H](OC(N)=O)[C@@H](OC)/C=C\C=C(/C)C(=O)NC(=CC1=O)C2=O	MTT		0.086 µM
Oc1ncnc2cc(Nc3nc(-c4ccc(C(F)(F)F)cc4)cs3)ccc12	MTT		5.91 µM
CC1=C(O)C(=O)C=C2C1=CC=C1[C@@]2(C)CC[C@@]2(C)[C@@H]3C[C@](C)(C(=O)OCCCBr)CC[C@]3(C)CC[C@]12C	MTT	48 h	1.32 µM
Cc1cc(=O)oc2ccc(-c3cc(-c4ccc(Br)cc4)nc(N)n3)c(O)c12	MTT	72 h	> 128 µg/mL
Cc1ccc2nc(-c3ccc(F)cc3)n(Cc3ccccc3)c2c1	MTT		27.2 µM
O=c1cc(-c2ccc(O)c(O)c2)oc2cc(O)cc(O)c12	WST-1	48 h	15.2 µM
O=C(NNC(=O)c1ccc(Nc2nccc(-c3ccccn3)n2)cc1)NC1CCCC1	MTT		> 40 µM
Nc1ccc(-c2csc(Nc3ccc4c(O)ncnc4c3)n2)cc1	MTT		15 µM
Cc1cc(C)n(-c2nc(Nc3ccc(Cl)cc3)nc(-n3nc(C)cc3C)n2)n1	MTT	72 h	19.5 µM
CNC(=O)c1cc(Oc2ccc(NC(=O)Nc3ccc(Cl)c(C(F)(F)F)c3)cc2)ccn1	MTT	24 h	16.9 µM
O=C(/C=C/c1ccc(O)c(O)c1)O[C@@H]1C[C@](O)(C(=O)O)C[C@@H](O)[C@H]1O	WST-1	48 h	24.6 µM
Cc1ccc2nc(-c3ccc(Cl)c(Cl)c3)[nH]c2c1	MTT	48 h	56.7 µM
Cc1cc(=O)oc2ccc(-c3cc(-c4ccc(Cl)cc4)nc(N)n3)c(O)c12	MTT	72 h	18.1 µg/mL
COc1cc2ncnc(Nc3ccc(F)c(Cl)c3)c2cc1NC(=O)N/N=C/CN1CCN(C)CC1	MTT	72 h	2.23 µM

SMILES	technique	time	IC50
COc1cc2c(Nc3ccc(NC(=O)c4ccccc4)cc3)ncnc2cc1OCCCN1CCOCC1	MTS	48 h	3.3 µM
CC1(C)[C@@H](O)CC[C@]2(C)[C@H]3C(=O)C=C4[C@@H]5C[C@@](C)(C(=O)O)CC[C@]5(C)CC[C@@]4(C)[C@]3(C)CC[C@@H]12	MTT	48 h	> 100 µM
COc1cc(-c2nc(OCc3cn(CC(=O)Nc4ccc(C)cc4)nn3)c3ccccc3n2)cc(OC)c1OC	MTT	72 h	13.6 µM
CC1(C)CC[C@]2(C)CC[C@]3(C)C(=CC[C@@H]4[C@@]5(C)CC[C@H](O)C(C)(C)[C@@H]5CC[C@]43C)[C@@H]2C1	WST-1	48 h	82.8 µM
CC1=C(O)C(=O)C=C2C1=CC=C1[C@@]2(C)CC[C@@]2(C)[C@@H]3C[C@](C)(C(=O)OCCCCCCCCO)CC[C@]3(C)CC[C@]12C	MTT	48 h	3.3 µM
CN(C)c1ccc(-c2nc3ccccc3[nH]2)cc1	MTT	48 h	37.5 µM
O=C(N/N=C/CN1CCCC1)Nc1cc2c(Nc3ccc(F)c(Cl)c3)ncnc2cc1O[C@H]1CCOC1	MTT	72 h	2.09 µM
Cc1ccc2nc(-c3ccncc3)[nH]c2c1	MTT	48 h	52.6 µM
COc1cccc2c1C(=O)c1c(O)c3c(c(O)c1C2=O)C[C@@](O)(C(=O)CO)C[C@@H]3O[C@H]1C[C@H](N)[C@H](O)[C@H](C)O1	neutral red	48 h	0.23 µg/mL
COc1cc2ncnc(Nc3ccc(F)c(Cl)c3)c2cc1NC(=O)N/N=C/CN1CCCCC1	MTT	72 h	2.06 µM
Clc1ccc(Cn2c(-c3ccc(Cl)cc3)nc3ccccc32)cc1	MTT		10.1 µM
COc1cc2ncnc(Nc3ccc(F)c(Cl)c3)c2cc1NC(=O)N/N=C/c1cccn1CCCN1CCCC1	MTT	72 h	0.06 µM
CC(=O)OCCOC(=O)[C@]1(C)CC[C@]2(C)CC[C@]3(C)C4=CC=C5C(=CC(=O)C(O)=C5C)[C@]4(C)CC[C@@]3(C)[C@@H]2C1	MTT	48 h	2.55 µM
COc1c(-c2coc3cc4c(cc3c2=O)CC(OC(C)=O)C(C)(C)O4)ccc2c1C=CC(C)(C)O2 (stereo not drawn)	WST-1	72 h	124 µM
CC1=C(O)C(=O)C=C2C1=CC=C1[C@@]2(C)CC[C@@]2(C)[C@@H]3C[C@](C)(C(=O)OCCCN4C(=O)C5C=CC=CC5C4=O)CC[C@]3(C)CC[C@]12C (stereo partly drawn)	MTT	48 h	1.27 µM
CC(C)C(=O)Nc1ccc([N+](=O)[O-])c(C(F)(F)F)c1	CCK-8	48 h	2.54 µM
O=C(N/N=C/CN1CCOCC1)Nc1cc2c(Nc3ccc(F)c(Cl)c3)ncnc2cc1O[C@H]1CCOC1	MTT	72 h	3.26 µM
CC1=C(O)C(=O)C=C2C1=CC=C1[C@@]2(C)CC[C@@]2(C)[C@@H]3C[C@](C)(C(=O)OCCCCCCCO)CC[C@]3(C)CC[C@]12C	MTT	48 h	7.21 µM
COc1cc2ncnc(Nc3ccc(F)c(Cl)c3)c2cc1NC(=O)N/N=C/CN1CCCC1	MTT	72 h	2.48 µM
O=c1[nH]cc(F)c(=O)[nH]1	MTT	48 h	32.8 µM
CCN(CC)CCCn1cccc1/C=N/NC(=O)Nc1cc2c(Nc3ccc(F)c(Cl)c3)ncnc2cc1OC	MTT	72 h	0.22 µM
COC(=O)CN=c1scc(-c2ccccc2)n1-c1ccccc1C	MTT	72 h	79.2 µM
O=C(N/N=C/c1cccn1CCCN1CCOCC1)Nc1cc2c(Nc3ccc(F)c(Cl)c3)ncnc2cc1O[C@H]1CCOC1	MTT	72 h	1.89 µM
Cc1ccc2nc(-c3cc(Br)ccc3O)[nH]c2c1	MTT	48 h	8.93 µM
